Results taken from ChEMBL document CHEMBL4765307, “Design, synthesis and biological activity of novel 2,3,4,5-tetra-substituted thiophene derivatives as PI3Kα inhibitors with potent antitumor activity” (Eur J Med Chem, 2020).

Tests used:
PI3K p110 beta/p85 alpha = PI3K p110 beta/p85 alpha (Homo sapiens, UniProt P42338); experiment: Inhibition of N-terminal His6-tagged human recombinant full length PI3Kbeta co-expressed with human recombinant full length P85alpha in baculovirus infected Sf21 cells using PIP2 peptide as substrate incubated for 1 hr in presence ATP by ADP-Glo Kinase Assay
Chain of PI3K p110 beta/p85 alpha (P27986 whole entry): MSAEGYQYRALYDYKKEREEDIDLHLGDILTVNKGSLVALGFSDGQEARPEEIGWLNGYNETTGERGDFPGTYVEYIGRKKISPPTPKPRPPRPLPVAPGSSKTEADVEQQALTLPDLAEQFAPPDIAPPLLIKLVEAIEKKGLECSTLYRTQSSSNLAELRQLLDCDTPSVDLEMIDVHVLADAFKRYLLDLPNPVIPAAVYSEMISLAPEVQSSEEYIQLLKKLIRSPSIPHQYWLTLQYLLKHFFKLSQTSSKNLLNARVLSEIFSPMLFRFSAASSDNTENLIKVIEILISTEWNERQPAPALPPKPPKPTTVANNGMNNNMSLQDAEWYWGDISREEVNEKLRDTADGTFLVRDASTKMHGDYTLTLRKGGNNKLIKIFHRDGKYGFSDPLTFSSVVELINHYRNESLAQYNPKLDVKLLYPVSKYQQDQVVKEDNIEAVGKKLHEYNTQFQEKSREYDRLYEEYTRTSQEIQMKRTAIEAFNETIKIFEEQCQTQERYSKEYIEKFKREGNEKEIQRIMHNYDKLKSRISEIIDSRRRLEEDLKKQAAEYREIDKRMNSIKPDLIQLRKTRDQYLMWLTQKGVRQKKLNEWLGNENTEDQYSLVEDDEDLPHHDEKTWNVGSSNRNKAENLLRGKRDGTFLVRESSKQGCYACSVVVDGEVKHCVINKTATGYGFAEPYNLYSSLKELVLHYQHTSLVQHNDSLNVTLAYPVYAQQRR
Chain of PI3K p110 beta/p85 alpha (P42338 whole entry): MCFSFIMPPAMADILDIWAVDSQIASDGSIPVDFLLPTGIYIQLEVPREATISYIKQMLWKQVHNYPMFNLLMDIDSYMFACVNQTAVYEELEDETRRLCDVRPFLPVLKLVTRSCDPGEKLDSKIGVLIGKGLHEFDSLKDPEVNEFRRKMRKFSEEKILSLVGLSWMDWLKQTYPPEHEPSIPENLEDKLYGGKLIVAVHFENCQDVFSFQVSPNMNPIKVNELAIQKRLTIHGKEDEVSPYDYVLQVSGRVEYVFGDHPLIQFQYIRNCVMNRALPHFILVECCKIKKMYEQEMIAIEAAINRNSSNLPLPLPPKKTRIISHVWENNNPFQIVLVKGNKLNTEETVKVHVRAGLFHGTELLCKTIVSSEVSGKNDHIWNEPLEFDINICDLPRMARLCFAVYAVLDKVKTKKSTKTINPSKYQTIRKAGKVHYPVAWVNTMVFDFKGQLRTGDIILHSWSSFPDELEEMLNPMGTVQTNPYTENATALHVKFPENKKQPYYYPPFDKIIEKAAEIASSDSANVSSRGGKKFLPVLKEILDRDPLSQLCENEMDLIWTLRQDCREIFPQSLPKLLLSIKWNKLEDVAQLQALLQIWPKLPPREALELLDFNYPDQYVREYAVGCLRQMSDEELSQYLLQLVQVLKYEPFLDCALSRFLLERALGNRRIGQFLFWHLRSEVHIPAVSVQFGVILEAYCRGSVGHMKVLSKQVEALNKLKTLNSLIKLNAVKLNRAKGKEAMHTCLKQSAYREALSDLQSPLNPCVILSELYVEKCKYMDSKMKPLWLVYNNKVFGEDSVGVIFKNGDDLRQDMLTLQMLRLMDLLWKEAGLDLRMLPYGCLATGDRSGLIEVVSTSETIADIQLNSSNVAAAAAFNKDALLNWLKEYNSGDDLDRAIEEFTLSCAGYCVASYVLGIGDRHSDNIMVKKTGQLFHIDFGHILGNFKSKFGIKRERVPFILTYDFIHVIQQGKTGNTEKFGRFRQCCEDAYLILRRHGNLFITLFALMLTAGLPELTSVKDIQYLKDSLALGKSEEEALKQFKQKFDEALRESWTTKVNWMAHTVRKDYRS
Method in brief: (§1)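 ADP-Glo reagent 1 for 40 min, then reagent 2 with 60 min equilibration before reading. IC50 taken from inhibition curves; average of at least two runs.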

[1] = target: Phosphatidylinositol 4,5-bisphosphate 3-kinase catalytic subunit gamma isoform (Homo sapiens, UniProt P48736); experiment: Inhibition of GST-tagged human recombinant PI3Kgamma catalytic domain (468 to 1203 residues) expressed in insect cells using PIP2 peptide as substrate incubated for 1 hr in presence ATP by ADP-Glo Kinase Assay; method in brief: as §1
Chain of Phosphatidylinositol 4,5-bisphosphate 3-kinase catalytic subunit gamma isoform (P48736 whole entry, the tested form may be a part, canonical isoform): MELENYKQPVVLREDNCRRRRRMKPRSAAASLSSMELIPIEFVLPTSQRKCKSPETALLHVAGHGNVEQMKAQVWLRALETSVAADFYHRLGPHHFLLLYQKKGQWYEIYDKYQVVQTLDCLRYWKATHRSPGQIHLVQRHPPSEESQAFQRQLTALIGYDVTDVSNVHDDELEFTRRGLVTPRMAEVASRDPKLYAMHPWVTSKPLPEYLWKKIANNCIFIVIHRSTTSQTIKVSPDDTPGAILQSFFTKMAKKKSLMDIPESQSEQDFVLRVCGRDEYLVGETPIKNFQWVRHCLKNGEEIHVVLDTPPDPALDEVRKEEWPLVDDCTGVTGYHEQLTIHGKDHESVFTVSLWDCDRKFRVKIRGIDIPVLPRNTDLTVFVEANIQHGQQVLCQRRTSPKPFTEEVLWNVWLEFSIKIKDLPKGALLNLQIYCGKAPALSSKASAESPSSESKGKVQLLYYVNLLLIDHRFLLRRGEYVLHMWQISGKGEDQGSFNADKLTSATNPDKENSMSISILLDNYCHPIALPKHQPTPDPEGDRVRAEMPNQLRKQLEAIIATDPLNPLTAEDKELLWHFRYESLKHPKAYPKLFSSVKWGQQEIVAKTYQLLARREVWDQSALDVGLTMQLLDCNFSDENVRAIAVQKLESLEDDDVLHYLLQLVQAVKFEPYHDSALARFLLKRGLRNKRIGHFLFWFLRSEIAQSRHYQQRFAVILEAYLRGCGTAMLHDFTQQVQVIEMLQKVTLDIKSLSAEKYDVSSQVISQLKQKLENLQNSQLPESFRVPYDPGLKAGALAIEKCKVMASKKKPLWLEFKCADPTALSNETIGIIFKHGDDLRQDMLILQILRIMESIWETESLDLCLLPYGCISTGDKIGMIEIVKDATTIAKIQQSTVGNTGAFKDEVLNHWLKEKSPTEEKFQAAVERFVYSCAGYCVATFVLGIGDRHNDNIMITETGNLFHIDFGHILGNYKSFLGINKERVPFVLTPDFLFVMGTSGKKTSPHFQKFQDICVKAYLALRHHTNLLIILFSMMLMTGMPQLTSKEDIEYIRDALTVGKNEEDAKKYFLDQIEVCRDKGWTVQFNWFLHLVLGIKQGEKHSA

[2] = target: Serine/threonine-protein kinase mTOR (Homo sapiens, UniProt P42345); experiment: Inhibition of N-terminal FLAG-tagged human recombinant mTOR (1362 to end residues) using ULight-4E-BP1 (Thr37/46) peptide as substrate incubated for 1 hr in presence of ATP by Lance Ultra assay
Method in brief: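 ULight-4E-BP1 (Thr37/46) peptide with 13 µM ATP; 1 h at room temperature. Stopped with EDTA quench buffer plus Eu-anti-phospho-4E-BP1, 15 min shake and 60 min equilibration, TR-FRET read. IC50 from inhibition curves; average of at least two runs.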

U-87 MG = experiment: Antiproliferative activity against human U87MG cells harboring PTEN deletion assessed as reduction in cell viability after 3 days by CellTiter-Glo luminescence assay; format: functional, cell-based, U-87MG ATCC; details: 72 h
Method in brief: (§2)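 ATCC lines, 10% FBS: T47D, H1975, H460 in RPMI1640; U87MG in DMEM; A549 in F12K. Seeded 3×10^3 per well the day before, exposed to 3-fold serial dilutions or DMSO for 3 days at 37 °C, 5% CO2; CellTiter-Glo luminescence.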

T47D = experiment: Antiproliferative activity against human T47D cells harboring PIK3CA mutation assessed as reduction in cell viability after 3 days by CellTiter-Glo luminescence assay; format: functional, cell-based; details: 72 h; method in brief: as §2
A549 = experiment: Antiproliferative activity against human A549 cells assessed as reduction in cell viability after 3 days by CellTiter-Glo luminescence assay; format: functional, cell-based; details: A549, 72 h; method in brief: as §2
[3] = Efflux ratio of permeability from basolateral to apical over apical to basolateral side in human Caco2 cells at 2 uM incubated for 2 hrs by LC-MS/MS analysis; format: ADME, cell-based; details: Caco-2
Method in brief: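 Caco-2 monolayers grown 21–28 days; compound 2 µM both directions in duplicate, DMSO <1%; 2 h at 37 °C, 5% CO2 without shaking. Donor and receiver levels by LC/MS/MS; integrity by lucifer yellow. Papp = (dCr/dt)×Vr/(A×C0); efflux ratio = Papp(B-A)/Papp(A-B).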

[4] = Half life in rat liver microsomes at 1 uM by LC-MS/MS analysis; format: ADME, Microsome
Method in brief: (§3)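 Compound 1 µM with human or rat microsomes 0.5 mg/mL, preincubated 10 min at 37 °C in 100 mM potassium phosphate pH 7.4, 10 mM MgCl2; started with NADPH, sampled 0–60 min, quenched with cold acetonitrile, LC–MS/MS. A parallel no-NADPH control was run.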

[5] = Clearance in rat liver microsomes at 1 uM measured after 60 mins by LC-MS/MS analysis; format: ADME, Microsome; details: read-out: CLH; method in brief: as §3
CYP3A4 = CYP3A4 (Homo sapiens, UniProt P08684); experiment: Inhibition of CYP3A4 in human liver microsomes using midazolam as substrate at 10 uM preincubated for 10 mins followed by incubation with NADPH for 10 mins by LC- MS/MS analysis; format: ADME; details: probe midazolam, time 20 min
Chain of CYP3A4 (P08684 whole entry): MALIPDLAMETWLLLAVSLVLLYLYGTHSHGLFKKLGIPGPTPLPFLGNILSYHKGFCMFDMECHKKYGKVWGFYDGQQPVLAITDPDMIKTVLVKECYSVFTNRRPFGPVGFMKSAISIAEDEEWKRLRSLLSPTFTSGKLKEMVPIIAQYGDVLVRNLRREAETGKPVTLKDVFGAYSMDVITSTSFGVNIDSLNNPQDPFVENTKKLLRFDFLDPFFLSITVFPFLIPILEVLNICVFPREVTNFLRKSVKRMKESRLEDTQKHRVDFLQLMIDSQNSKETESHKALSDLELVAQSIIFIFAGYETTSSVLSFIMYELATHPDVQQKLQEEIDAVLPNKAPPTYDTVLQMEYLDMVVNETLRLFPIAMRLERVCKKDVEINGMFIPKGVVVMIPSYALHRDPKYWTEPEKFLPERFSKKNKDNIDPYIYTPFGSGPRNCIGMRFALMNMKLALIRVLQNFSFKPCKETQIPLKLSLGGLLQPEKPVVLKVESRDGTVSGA
Method in brief: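 Human liver microsomes 0.25 mg/mL with probe substrate (CYP1A2 10 µM phenacetin; CYP2D6 5 µM dextromethorphan; CYP3A4 2 µM midazolam), test compound 10 µM; 10 min preincubation at 37 °C, NADPH added (final 10 mM), 10 min at 37 °C; stopped with cold acetonitrile containing internal standards; LC-MS/MS.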

[6] = Half life in Sprague-Dawley rat at 5 mg/kg, iv measured after 24 hrs by LC-MS/MS analysis; format: ADME, organism-based; details: in vivo
Method in brief: (§4)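 Male SD rats (n=6), single 5 mg/kg intravenous dose; heparinised blood at 0.083–24 h, centrifuged at 4 °C; plasma quantified by LC–MS/MS; noncompartmental parameters.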

[7] = Volume of distribution in Sprague-Dawley rat at 5 mg/kg, iv measured after 24 hrs by LC-MS/MS analysis; format: ADME, organism-based; details: in vivo; method in brief: as §4
[8] = Clearance in Sprague-Dawley rat at 5 mg/kg, iv measured after 24 hrs by LC-MS/MS analysis; format: ADME, organism-based; details: in vivo; method in brief: as §4
[9] = AUC (0 to infinity) in Sprague-Dawley rat at 5 mg/kg, iv measured after 24 hrs by LC-MS/MS analysis; format: ADME, organism-based; parameters: route intravenous, dose 5 mg/kg, time 24 hrs; details: in vivo; method in brief: as §4
[10] = target: Phosphatidylinositol 4,5-bisphosphate 3-kinase catalytic subunit alpha isoform (Homo sapiens) (UniProt P42336); experiment: Inhibition of PI3Kalpha in human T47D cells assessed as inhibition of insulin-stimulated Akt phosphorylation at Ser473 residue at 3 uM preincubated for 2 hrs followed by incubation with insulin for 2 hrs by western blot analysis relative to control; format: cell-based; details: time 4.0 hrs
Chain of Phosphatidylinositol 4,5-bisphosphate 3-kinase catalytic subunit alpha isoform (Homo sapiens) (P42336 whole entry, canonical isoform): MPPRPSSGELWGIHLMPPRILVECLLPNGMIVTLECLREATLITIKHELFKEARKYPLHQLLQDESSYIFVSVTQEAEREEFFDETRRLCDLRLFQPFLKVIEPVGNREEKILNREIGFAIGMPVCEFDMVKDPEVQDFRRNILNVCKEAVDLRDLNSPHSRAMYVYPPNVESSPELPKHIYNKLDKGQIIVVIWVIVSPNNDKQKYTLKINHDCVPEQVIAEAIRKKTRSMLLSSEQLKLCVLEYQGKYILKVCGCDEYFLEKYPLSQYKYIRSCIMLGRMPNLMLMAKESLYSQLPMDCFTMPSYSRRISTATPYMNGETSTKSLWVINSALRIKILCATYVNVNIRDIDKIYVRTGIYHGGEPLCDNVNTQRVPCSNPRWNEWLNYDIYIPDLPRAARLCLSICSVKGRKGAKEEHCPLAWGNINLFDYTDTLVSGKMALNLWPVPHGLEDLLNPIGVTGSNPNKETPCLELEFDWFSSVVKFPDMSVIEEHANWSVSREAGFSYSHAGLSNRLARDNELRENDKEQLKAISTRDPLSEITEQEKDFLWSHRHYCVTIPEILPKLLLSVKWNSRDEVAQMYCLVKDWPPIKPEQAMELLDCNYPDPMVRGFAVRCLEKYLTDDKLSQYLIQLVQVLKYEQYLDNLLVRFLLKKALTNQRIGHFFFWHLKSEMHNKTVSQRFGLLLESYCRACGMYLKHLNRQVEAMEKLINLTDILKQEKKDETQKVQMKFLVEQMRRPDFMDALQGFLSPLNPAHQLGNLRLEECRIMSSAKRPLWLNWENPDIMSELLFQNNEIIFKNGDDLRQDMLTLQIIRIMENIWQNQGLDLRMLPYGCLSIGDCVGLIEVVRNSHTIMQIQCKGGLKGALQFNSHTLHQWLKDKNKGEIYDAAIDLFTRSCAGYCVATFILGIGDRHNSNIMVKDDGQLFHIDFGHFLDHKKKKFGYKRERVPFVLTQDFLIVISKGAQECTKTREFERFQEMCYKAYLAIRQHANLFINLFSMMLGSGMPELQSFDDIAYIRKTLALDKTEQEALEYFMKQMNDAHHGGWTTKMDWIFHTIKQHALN
Method in brief: (§5)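 T47D cells given compound at 37 °C for 2 h, then stimulated with 1 µg/mL insulin for 2 h; lysed in RIPA with protease/phosphatase inhibitors and 1 mM PMSF; BCA-normalised SDS-PAGE, PVDF blot probed overnight at 4 °C for total Akt and pAkt Ser473, infrared secondary detection.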

[11] = target: Phosphatidylinositol 4,5-bisphosphate 3-kinase catalytic subunit alpha isoform (Homo sapiens) (UniProt P42336); experiment: Inhibition of PI3Kalpha in human T47D cells assessed as inhibition of insulin-stimulated Akt phosphorylation at Ser473 residue at 1 uM preincubated for 2 hrs followed by incubation with insulin for 2 hrs by western blot analysis relative to control; format: cell-based; details: time 4.0 hrs; method in brief: as §5
[12] = target: Phosphatidylinositol 4,5-bisphosphate 3-kinase catalytic subunit alpha isoform (Homo sapiens) (UniProt P42336); experiment: Inhibition of PI3Kalpha in human T47D cells assessed as inhibition of insulin-stimulated Akt phosphorylation at Ser473 residue at 0.1 uM preincubated for 2 hrs followed by incubation with insulin for 2 hrs by western blot analysis relative to control; format: cell-based; details: time 4.0 hrs; method in brief: as §5
[13] = target: Phosphatidylinositol 4,5-bisphosphate 3-kinase catalytic subunit alpha isoform (Homo sapiens) (UniProt P42336); experiment: Inhibition of PI3Kalpha in human T47D cells assessed as inhibition of insulin-stimulated Akt phosphorylation at Ser473 residue preincubated for 2 hrs followed by incubation with insulin for 2 hrs by western blot analysis relative to control; format: cell-based; details: dose 0.1-3 µM, time 4.0 hrs; method in brief: as §5
[14] = target: Voltage-gated inwardly rectifying potassium channel KCNH2 (Homo sapiens, UniProt Q12809); experiment: Inhibition of human ERG expressed in CHO cells assessed as inhibition of channel tail current at holding potential of -80 mV by Qpatch assay; format: cell-based
Method in brief: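 CHO cells stably expressing hERG, QPatch in single-hole mode at room temperature, held at […]; each concentration superfused to steady-state block (three superimposable traces), washout between concentrations; cisapride as quality control.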

N#Cc1c(N2CCOCC2)sc(-c2nc[nH]n2)c1-c1ccc(NC(=O)Nc2ccccc2Cl)cc1
IC50 (PI3K p110 beta/p85 alpha): 0.108 µM | Ki (PI3K p110 beta/p85 alpha): 0.089 µM | IC50 [1]: 0.258 µM | Ki [1]: 0.193 µM | IC50 [2]: 1.8 µM | IC50 (U-87 MG): 2.86 µM | IC50 (T47D): 0.31 µM | IC50 (A549): 3.84 µM | efflux ratio at 2 h, 2 µM [3]: 1.08 | half-life at 1 µM [4]: 0.745 h | microsomal CLint at 1 µM [5]: 32.8 µL/min/mg | inhibition at 10 min, 10 µM (CYP3A4): 1.5% | half-life [6]: 1.98 h | Vd [7]: 8.6 L/kg | clearance [8]: 3.14 L/h/kg | AUC(0-inf) [9]: 1.62 µg·h/mL | inhibition [10]: 90% | inhibition [11]: 78% | inhibition [12]: 58% | inhibition [13]: Dose-dependent effect | IC50 [14]: > 30 µM
